Results from ChEMBL document CHEMBL3259519, “Targeting triple-negative breast cancer cells with 6,7-bis(hydroxymethyl)-1H,3H-pyrrolo[1,2-c]thiazoles” (Eur J Med Chem, 2014).
One block for each compound: values may come before it. The source made the active and inactive calls. The rule behind the calls is not given here.

Tests used:
HCC1806 [1] = assay: Antiproliferative activity against ER, PR, HER2-deficient human HCC1806 cells as growth inhibition after 24 hrs by MTT assay; type: functional, cell-based; details: HCC1806, 24 h
How it was run: (§1)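 Cells were seeded at 2x10^4/well and left to attach overnight. Compounds in DMSO were diluted in medium and applied for 24, 48, 72 or 96 h. Cells were then PBS-washed and given 0.5 mg/mL MTT (pH 7.4) at 37 °C for 4 h. Formazan was dissolved in acid isopropanol. IC50 came from dose-response curves by exponential decay fitting (r2>0.9), with 95% CI.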

HCC1806 [2] = assay: Antiproliferative activity against ER, PR, HER2-deficient human HCC1806 cells as growth inhibition after 48 hrs by MTT assay; type: functional, cell-based; details: HCC1806, 48 h; how it was run: as §1
HCC1806 [3] = assay: Antiproliferative activity against ER, PR, HER2-deficient human HCC1806 cells as growth inhibition after 72 hrs by MTT assay; type: functional, cell-based; details: HCC1806, 72 h; how it was run: as §1
HCC1806 [4] = assay: Antiproliferative activity against ER, PR, HER2-deficient human HCC1806 cells as growth inhibition after 96 hrs by MTT assay; type: functional, cell-based; details: HCC1806, 96 h; how it was run: as §1
HCC1954 [5] = assay: Antiproliferative activity against human HCC1954 cells expressing HER2 assessed as growth inhibition after 24 hrs by MTT assay; type: functional, cell-based; details: HCC1954, 24 h; how it was run: as §1
HCC1954 [6] = assay: Antiproliferative activity against human HCC1954 cells expressing HER2 assessed as growth inhibition after 48 hrs by MTT assay; type: functional, cell-based; details: HCC1954, 48 h; how it was run: as §1
HCC1954 [7] = assay: Antiproliferative activity against human HCC1954 cells expressing HER2 assessed as growth inhibition after 72 hrs by MTT assay; type: functional, cell-based; details: HCC1954, 72 h; how it was run: as §1
HCC1954 [8] = assay: Antiproliferative activity against human HCC1954 cells expressing HER2 assessed as growth inhibition after 96 hrs by MTT assay; type: functional, cell-based; details: HCC1954, 96 h; how it was run: as §1
MCF7 [9] = assay: Antiproliferative activity against human MCF7 cells expressing ER and BRCA2 assessed as growth inhibition after 24 hrs by MTT assay; type: functional, cell-based; details: MCF7, 24 h; how it was run: as §1
MCF7 [10] = assay: Antiproliferative activity against human MCF7 cells expressing ER and BRCA2 assessed as growth inhibition after 48 hrs by MTT assay; type: functional, cell-based; details: MCF7, 48 h; how it was run: as §1
MCF7 [11] = assay: Antiproliferative activity against human MCF7 cells expressing ER and BRCA2 assessed as growth inhibition after 72 hrs by MTT assay; type: functional, cell-based; details: MCF7, 72 h; how it was run: as §1
MCF7 [12] = assay: Antiproliferative activity against human MCF7 cells expressing ER and BRCA2 assessed as growth inhibition after 96 hrs by MTT assay; type: functional, cell-based; details: MCF7, 96 h; how it was run: as §1
HCC1806 [13] = assay: Cell cycle arrest in ER, PR, HER2-deficient human HCC1806 cells as accumulation at pre-G0 phase phase at IC50 after 48 hrs by propidium staining-based FACS analysis; type: functional
How it was run: (§2)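 2x10^6 cells were attached overnight, then exposed to IC50 for 48 h (DMSO 0.1%). They were fixed in ice-cold 70% ethanol for 30 min in the dark, PBS-washed and stained with PI/RNase for 15 min at RT. Flow cytometry used 488 nm excitation and a 585/42 filter. Sub-G0, G0/G1, S and G2/M fractions were reported as mean ± SD (n≥5).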

MCF7 [14] = assay: Induction of DNA strand break in human MCF7 cells expressing ER and BRCA2 at IC50 after 48 hrs by alkaline comet assay; type: functional, cell-based
How it was run: (§3)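 5x10^5 cells got IC50 or 3x IC50 for 48 h (DMSO 0.1%); H2O2-treated cells served as positive control. Cells in 1% low-melt agarose went onto slides precoated with normal-melt agarose. Slides were lysed overnight in alkaline buffer (2.5 M NaCl, EDTA, Tris, DMSO, Triton X-100). Electrophoresis ran in 300 mM NaOH/1 mM EDTA (pH>13) at 25 V for 15 min. Slides were neutralized in Tris pH 7.4 and stained with 25 µg/mL ethidium bromide for fluorescence microscopy.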

MCF7 [15] = assay: Induction of DNA strand break in human MCF7 cells expressing ER and BRCA2 at 3 x IC50 after 48 hrs by alkaline comet assay; type: functional, cell-based; how it was run: as §3
HCC1806 [16] = assay: Induction of DNA strand break in ER, PR, HER2-deficient human HCC1806 cells at IC50 after 48 hrs by alkaline comet assay; type: functional, cell-based; how it was run: as §3
HCC1806 [17] = assay: Induction of DNA strand break in ER, PR, HER2-deficient human HCC1806 cells at 3 x IC50 after 48 hrs by alkaline comet assay; type: functional, cell-based; how it was run: as §3
MCF7 [18] = assay: Cytotoxicity against human MCF7 cells expressing ER and BRCA2 assessed as reduction of survival factor at IC50 incubated for 48 hrs measured after 12 days by crystal violet staining-based clonogenic assay; type: functional, cell-based
HCC1806 [19] = assay: Cytotoxicity against ER, PR, HER2-deficient human HCC1806 cells as reduction of survival factor at IC50 incubated for 48 hrs measured after 12 days by crystal violet staining-based clonogenic assay; type: functional
MCF7 [20] = assay: Cytotoxicity against human MCF7 cells expressing ER and BRCA2 assessed as reduction of total protein content at IC50 after 48 hrs by SRB assay relative to control; type: functional; parameters: scale not given: the % may be the effect or the level left
HCC1806 [21] = assay: Cytotoxicity against ER, PR, HER2-deficient human HCC1806 cells as reduction of total protein content at IC50 incubated for 48 hrs by SRB assay relative to control; type: functional; parameters: scale not given: the % may be the effect or the level left
MCF7 [22] = assay: Induction of apoptosis in human MCF7 cells expressing ER and BRCA2 assessed as decrease in viable cells at IC50 after 48 hrs by Annexin V/propidium iodide staining-based flow cytometry relative to control; type: functional
How it was run: (§4)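 2x10^6 cells were attached overnight, then given IC50 for 48 h (DMSO 0.1%). PBS-washed cells were stained with Annexin V-FITC and PI in binding buffer for 15 min at 4 °C in the dark. Flow cytometry used 488 nm excitation. Cells were gated as viable, apoptotic, late apoptotic/necrotic or necrotic, reported as mean ± SD (n≥5).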

HCC1806 [23] = assay: Induction of apoptosis in triple negative ER, PR, HER2-deficient human HCC1806 cells assessed as increase of late apoptotic/nectrotic cells at IC50 after 48 hrs by Annexin V/propidium iodide staining-based flow cytometry relative to control; type: functional, cell-based; how it was run: as §4
HCC1806 [24] = assay: Induction of apoptosis in triple negative ER, PR, HER2-deficient human HCC1806 cells assessed as decrease of viable cells at IC50 after 48 hrs by Annexin V/propidium iodide staining-based flow cytometry relative to control; type: functional; how it was run: as §4
MCF7 [25] = assay: Induction of apoptosis in human MCF7 cells expressing ER and BRCA2 assessed as increase of late apoptotic/nectrotic cells at IC50 after 48 hrs by Annexin V/propidium iodide staining-based flow cytometry relative to control; type: functional, cell-based; how it was run: as §4
MCF7 [26] = assay: Induction of apoptosis in human MCF7 cells expressing ER and BRCA2 assessed as early apoptotic cells at IC50 after 48 hrs by Annexin V/propidium iodide staining-based flow cytometry relative to control; type: functional, cell-based; how it was run: as §4
MCF7 [27] = assay: Induction of apoptosis in human MCF7 cells expressing ER and BRCA2 assessed as increase of necrotic cells at IC50 after 48 hrs by Annexin V/propidium iodide staining-based flow cytometry relative to control; type: functional, cell-based; how it was run: as §4
HCC1806 [28] = assay: Induction of apoptosis in triple negative ER, PR, HER2-deficient human HCC1806 cells assessed as increase of necrotic cells at IC50 after 48 hrs by Annexin V/propidium iodide staining-based flow cytometry relative to control; type: functional, cell-based; how it was run: as §4
MCF7 [29] = assay: Induction of apoptosis in human MCF7 cells expressing ER and BRCA2 assessed as increase in p53 expression at IC50 after 48 hrs by Western blotting analysis relative to control; type: functional, cell-based
How it was run: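 Cells were treated with IC50 for 48 h and lysed on ice in RIPA with protease inhibitors, then sonicated and centrifuged. Protein was quantified by BCA and separated on 10% SDS-PAGE, then transferred and blocked with 4% BSA/TBS-T. Blots were probed overnight at 4 °C with anti-p53 (DO7) and actin, then anti-mouse secondary. ECF fluorescence was scanned and quantified.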

MCF7 [30] = assay: Cell cycle arrest in human MCF7 cells expressing ER and BRCA2 assessed as decrease in accumulation at G0/G1 phase at IC50 after 48 hrs by propidium staining-based FACS analysis; type: functional; how it was run: as §2
MCF7 [31] = assay: Cell cycle arrest in human MCF7 cells expressing ER and BRCA2 assessed as increase in accumulation at S phase at IC50 after 48 hrs by propidium staining-based FACS analysis; type: functional; how it was run: as §2
MCF7 [32] = assay: Cell cycle arrest in human MCF7 cells expressing ER and BRCA2 assessed as blockade at G2/M phase at IC50 after 48 hrs by propidium staining-based FACS analysis; type: functional; how it was run: as §2
HCC1806 [33] = assay: Cell cycle arrest in ER, PR, HER2-deficient human HCC1806 cells as accumulation at S phase at IC50 after 48 hrs by propidium staining-based FACS analysis; type: functional; how it was run: as §2
HCC1806 [34] = assay: Cell cycle arrest in ER, PR, HER2-deficient human HCC1806 cells as decrease in accumulation at G0/G1 phase at IC50 after 48 hrs by propidium staining-based FACS analysis; type: functional; how it was run: as §2
HCC1806 [35] = assay: Induction of apoptosis in ER, PR, HER2-deficient human HCC1806 cells as increase in Bax/Bcl2 expression ratio at IC50 after 48 hrs by flow cytometry relative to control
MCF7 [36] = assay: Induction of apoptosis in human MCF7 cells expressing ER and BRCA2 assessed as increase in Bax/Bcl2 expression ratio at IC50 after 48 hrs by flow cytometry relative to control
HCC1806 [37] = assay: Induction of apoptosis in triple negative ER, PR, HER2-deficient human HCC1806 cells assessed as reduction of long term cell survival at IC50 after 48 hrs by clonogenic assay relative to control

IC50 (HCC1806 [1]): > 100 µM
IC50 (HCC1806 [2]): 41.7 µM
IC50 (HCC1806 [3]): 26.9 µM
IC50 (HCC1806 [4]): 21.3 µM
IC50 (HCC1954 [5]): 99.5 µM
IC50 (HCC1954 [6]): 69 µM
IC50 (HCC1954 [7]): 55.9 µM
IC50 (HCC1954 [8]): 33.5 µM
IC50 (MCF7 [9]): > 100 µM
IC50 (MCF7 [10]): > 100 µM
IC50 (MCF7 [11]): > 100 µM
IC50 (MCF7 [12]): > 100 µM
Compound: Cc1c(CO)c(CO)c2n1[C@H](c1ccccc1)SC2(C)C

IC50 (HCC1806 [1]): 80.3 µM
IC50 (HCC1806 [2]): 26.4 µM
IC50 (HCC1806 [3]): 11.9 µM
IC50 (HCC1806 [4]): 5.4 µM
IC50 (HCC1954 [5]): > 100 µM
IC50 (HCC1954 [6]): 65.6 µM
IC50 (HCC1954 [7]): 46.6 µM
IC50 (HCC1954 [8]): 27.4 µM
IC50 (MCF7 [9]): > 100 µM
IC50 (MCF7 [10]): 86.2 µM
IC50 (MCF7 [11]): 53.9 µM
IC50 (MCF7 [12]): 29.5 µM
Compound: Cc1c(CO)c(CO)c2n1[C@@H](c1ccc(O)cc1)SC2
Activity (HCC1806 [13]): Active
Activity (MCF7 [14]): Active
Activity (MCF7 [15]): Active
Activity (HCC1806 [16]): Active
Activity (HCC1806 [17]): Active
Activity (MCF7 [18]): Active
Activity (HCC1806 [19]): <2%
Activity (MCF7 [20]): 15.4%
Activity (HCC1806 [21]): 50%
Activity (MCF7 [22]): 21.4%
Activity (HCC1806 [23]): Active
Activity (HCC1806 [24]): Active
Activity (MCF7 [25]): Active
Activity (MCF7 [26]): Active
Activity (MCF7 [27]): Active
Activity (HCC1806 [28]): Active
Activity (MCF7 [29]): Active
Activity (MCF7 [30]): Active
Activity (MCF7 [31]): Active
Activity (MCF7 [32]): inactive
Activity (HCC1806 [33]): Active
Activity (HCC1806 [34]): Active
Activity (HCC1806 [35]): Active
Activity (MCF7 [36]): Active
Activity (HCC1806 [37]): 1.4%
